# Columns and labels:
# [1] = system: CC(C)[C@H](NC(=O)[C@H](CCC(=O)O)NC(=O)[C@H](CCC(=O)O)NC(=O)[C@@H](NC(=O)[C@H](CCC(=O)O)NC(=O)[C@H](CC(=O)O)NC(=O)[C@H](CC(=O)O)NC(=O)[C@@H](N)CCC(=O)O)[C@@H](C)c1ccc(O)cc1)C(=O)O; test: (§1) Affinity towards tyrosine kinase Syk
# Method in brief: (§2)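 Syk purified from rat spleen (1 unit = 1 pmol phosphate/min to polyGlu4Tyr at 0.1 mg/mL). Kinetic assays at 30 °C in 50 mM Tris/HCl pH 7.5, 5 mM MnCl2, 20 µM [γ33P]ATP, 10 units enzyme, varied peptide substrate. Stopped with 1 N HCl, heated to hydrolyse ATP, Pi removed as phosphomolybdic complex; aqueous phosphopeptide counted by scintillation; Km derived.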
# [2] = system: CC(C)[C@H](NC(=O)[C@H](CCC(=O)O)NC(=O)[C@H](CCC(=O)O)NC(=O)[C@@H]1Cc2cc(O)ccc2CN1C(=O)[C@H](CCC(=O)O)NC(=O)[C@H](CC(=O)O)NC(=O)[C@H](CC(=O)O)NC(=O)[C@@H](N)CCC(=O)O)C(=O)O; test: as §1; method in brief: as §2
# [3] = system: CC(C)[C@H](NC(=O)[C@H](CCC(=O)O)NC(=O)[C@H](CCC(=O)O)NC(=O)[C@@]1(NC(=O)[C@H](CCC(=O)O)NC(=O)[C@H](CC(=O)O)NC(=O)[C@H](CC(=O)O)NC(=O)[C@@H](N)CCC(=O)O)CCc2cc(O)ccc2C1)C(=O)O; test: as §1; method in brief: as §2
# [4] = system: CC(C)[C@H](NC(=O)[C@H](CCC(=O)O)NC(=O)[C@H](CCC(=O)O)NC(=O)[C@@]1(NC(=O)[C@H](CCC(=O)O)NC(=O)[C@H](CC(=O)O)NC(=O)[C@H](CC(=O)O)NC(=O)[C@@H](N)CCC(=O)O)Cc2ccc(O)cc2C1)C(=O)O; test: as §1; method in brief: as §2
# [5] = system: CC(C)[C@H](NC(=O)[C@H](CCC(=O)O)NC(=O)[C@H](CCC(=O)O)NC(=O)[C@H](Cc1ccc(O)cc1)NC(=O)[C@H](CCC(=O)O)NC(=O)[C@H](CC(=O)O)NC(=O)[C@H](CC(=O)O)NC(=O)[C@@H](N)CCC(=O)O)C(=O)O; test: as §1; method in brief: as §2
# [6] = system: CC(C)[C@H](NC(=O)[C@H](CCC(=O)O)NC(=O)[C@H](CCC(=O)O)NC(=O)[C@H](Cc1cccc(O)c1)NC(=O)[C@H](CCC(=O)O)NC(=O)[C@H](CC(=O)O)NC(=O)[C@H](CC(=O)O)NC(=O)[C@@H](N)CCC(=O)O)C(=O)O; test: as §1; method in brief: as §2
# [7] = system: CC(C)[C@H](NC(=O)[C@H](CCC(=O)O)NC(=O)[C@H](CCC(=O)O)NC(=O)[C@H](NC(=O)[C@H](CCC(=O)O)NC(=O)[C@H](CC(=O)O)NC(=O)[C@H](CC(=O)O)NC(=O)[C@@H](N)CCC(=O)O)[C@@H](C)c1ccc(O)cc1)C(=O)O; test: as §1; method in brief: as §2
# [8] = system: CC(C)[C@H](NC(=O)[C@H](CCC(=O)O)NC(=O)[C@H](CCC(=O)O)NC(=O)[C@H]1Cc2cc(O)ccc2CN1C(=O)[C@H](CCC(=O)O)NC(=O)[C@H](CC(=O)O)NC(=O)[C@H](CC(=O)O)NC(=O)[C@@H](N)CCC(=O)O)C(=O)O; test: as §1; method in brief: as §2
# [9] = system: CC(C)[C@H](NC(=O)[C@H](CCC(=O)O)NC(=O)[C@H](CCC(=O)O)NC(=O)[C@](C)(Cc1ccc(O)cc1)NC(=O)[C@H](CCC(=O)O)NC(=O)[C@H](CC(=O)O)NC(=O)[C@H](CC(=O)O)NC(=O)[C@@H](N)CCC(=O)O)C(=O)O; test: as §1; method in brief: as §2
# [10] = system: CC(C)[C@H](NC(=O)[C@H](CCC(=O)O)NC(=O)[C@H](CCC(=O)O)NC(=O)[C@]1(NC(=O)[C@H](CCC(=O)O)NC(=O)[C@H](CC(=O)O)NC(=O)[C@H](CC(=O)O)NC(=O)[C@@H](N)CCC(=O)O)CCc2cc(O)ccc2C1)C(=O)O; test: as §1; method in brief: as §2
# [11] = system: CC(C)[C@H](NC(=O)[C@H](CCC(=O)O)NC(=O)[C@H](CCC(=O)O)NC(=O)[C@]1(NC(=O)[C@H](CCC(=O)O)NC(=O)[C@H](CC(=O)O)NC(=O)[C@H](CC(=O)O)NC(=O)[C@@H](N)CCC(=O)O)Cc2ccc(O)cc2C1)C(=O)O; test: as §1; method in brief: as §2
substance,measurement,setting,value
Tyrosine-protein kinase SYK (Homo sapiens) (from UniProt P43405),Km,[1],6.5 µM
same,Km,[2],124 µM
same,Km,[3],3.6 µM
same,Km,[4],146 µM
same,Km,[5],3.6 µM
same,Km,[6],5.5 µM
same,Km,[7],63.2 µM
same,Km,[8],136 µM
same,Km,[9],87.7 µM
same,Km,[10],98 µM
same,Km,[11],17.3 µM
